Experimental data taken from ChEMBL document CHEMBL3608231, “Eremophilane Sesquiterpenes and Polyketones Produced by an Endophytic Guignardia Fungus from the Toxic Plant Gelsemium elegans” (J Nat Prod, 2015).
Active and inactive are the calls of the source.

Key:
Format in all cases: functional, cell-based
HCT-8 = experiment: Cytotoxicity against human HCT8 cells after 72 hrs by MTT assay
Method in brief: (§1)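 Cells kept in RPMI 1640 with 10% FBS in 96-well plates, 24 h at 37 °C, then samples added from DMSO solution at final 10 μM. Growth assessed after 72 h by MTT (4 h at 37 °C), formazan dissolved in DMSO, absorbance at 570 nm. Camptothecin as positive control.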

HCT-116 = experiment: Cytotoxicity against human HCT116 cells after 72 hrs by MTT assay; method in brief: as §1
Bel-7402 = experiment: Cytotoxicity against human Bel7402 cells after 72 hrs by MTT assay; method in brief: as §1
BGC-823 = experiment: Cytotoxicity against human BGC823 cells after 72 hrs by MTT assay; method in brief: as §1
A549 = experiment: Cytotoxicity against human A549 cells after 72 hrs by MTT assay; method in brief: as §1
A2780 = experiment: Cytotoxicity against human A2780 cells after 72 hrs by MTT assay; method in brief: as §1

Measured: Activity

CC(C)=C1C[C@@]2(C)C(=CC1=O)[C@@H](O)[C@H](O)[C@H](O)[C@@H]2C
inactive: HCT-8 | HCT-116 | Bel-7402 | BGC-823 | A549 | A2780

C=C(C)[C@@H]1CC[C@@]2(C)OC3=C(C[C@@H]12)C(=O)[C@@H]1C[C@@]3(O)CO1
inactive: HCT-8 | HCT-116 | Bel-7402 | BGC-823 | A549 | A2780

C[C@H]1CCC(=O)O[C@@H]2C(=O)c3c(O)cccc3O[C@H]21
inactive: HCT-8 | HCT-116 | Bel-7402 | BGC-823 | A549 | A2780

C=C(C)[C@@H]1C[C@@]2(C)C(=CC1=O)[C@@H](O)[C@H](O)[C@H](O)[C@@H]2C
inactive: HCT-8 | HCT-116 | Bel-7402 | BGC-823 | A549 | A2780

C=C(C)[C@@H]1C[C@@]2(C)C(=CC(=O)C[C@@H]2C)C[C@H]1O
inactive: HCT-8 | HCT-116 | Bel-7402 | BGC-823 | A549 | A2780

C=C(C)[C@H]1C[C@@]2(C)C(=CC1=O)[C@H](O)[C@H](O)C[C@@H]2C
inactive: HCT-8 | HCT-116 | Bel-7402 | BGC-823 | A549 | A2780

C=C1CC[C@H]2C(C)(C)CCC[C@]2(C)[C@H]1C[C@@]12O[C@@H]1[C@H](O)C(CO)=CC2=O
inactive: HCT-8 | HCT-116 | Bel-7402 | BGC-823 | A549 | A2780

CC(=O)O[C@H]1[C@@H](O)CC2=CC(=O)C(O)=C[C@]2(C)[C@H]1C
inactive: HCT-8 | HCT-116 | Bel-7402 | BGC-823 | A549 | A2780

C=C(C(C)=O)C(=C\c1cccc(C)c1N)/C(=C/O)CC
inactive: HCT-8 | HCT-116 | Bel-7402 | BGC-823 | A549 | A2780
